Reference: PubChem BioAssay
Calls of active or inactive are those of the source.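 The calls were made as follows, unless noted: active = viability at or under a set limit in both replicates, limit being median viability minus 3 SD (cut at about 48% in these data, passing the limit was not always enough); inconclusive = at or under the limit in just one replicate; inactive = at or above the limit in both replicates.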

How the values were obtained:
[1] = reducers of endogenous Her2 protein level, primary screen, SKBR3 breast tumor cells, AlphaScreen, ATP viability (AID 461;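 active = Her2 level under about 52% in both replicate screens, with viability over 70% of control, limit read from the data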;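 as to Her2 level: lower value means less Her2 protein in the cells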;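 as to viability: percent of carrier control wells set as 100% viability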); conditions: 18-24 h, measured here: SKBR3 viability, ATP luminescence, at 10 µM
[2] = target: Receptor tyrosine-protein kinase erbB-2 (Homo sapiens) (UniProt P04626); experiment: as above; conditions: 18-24 h, at 10 µM, stronger effect = lower value
Chain of Receptor tyrosine-protein kinase erbB-2 (Homo sapiens) (P04626 whole entry, looked up): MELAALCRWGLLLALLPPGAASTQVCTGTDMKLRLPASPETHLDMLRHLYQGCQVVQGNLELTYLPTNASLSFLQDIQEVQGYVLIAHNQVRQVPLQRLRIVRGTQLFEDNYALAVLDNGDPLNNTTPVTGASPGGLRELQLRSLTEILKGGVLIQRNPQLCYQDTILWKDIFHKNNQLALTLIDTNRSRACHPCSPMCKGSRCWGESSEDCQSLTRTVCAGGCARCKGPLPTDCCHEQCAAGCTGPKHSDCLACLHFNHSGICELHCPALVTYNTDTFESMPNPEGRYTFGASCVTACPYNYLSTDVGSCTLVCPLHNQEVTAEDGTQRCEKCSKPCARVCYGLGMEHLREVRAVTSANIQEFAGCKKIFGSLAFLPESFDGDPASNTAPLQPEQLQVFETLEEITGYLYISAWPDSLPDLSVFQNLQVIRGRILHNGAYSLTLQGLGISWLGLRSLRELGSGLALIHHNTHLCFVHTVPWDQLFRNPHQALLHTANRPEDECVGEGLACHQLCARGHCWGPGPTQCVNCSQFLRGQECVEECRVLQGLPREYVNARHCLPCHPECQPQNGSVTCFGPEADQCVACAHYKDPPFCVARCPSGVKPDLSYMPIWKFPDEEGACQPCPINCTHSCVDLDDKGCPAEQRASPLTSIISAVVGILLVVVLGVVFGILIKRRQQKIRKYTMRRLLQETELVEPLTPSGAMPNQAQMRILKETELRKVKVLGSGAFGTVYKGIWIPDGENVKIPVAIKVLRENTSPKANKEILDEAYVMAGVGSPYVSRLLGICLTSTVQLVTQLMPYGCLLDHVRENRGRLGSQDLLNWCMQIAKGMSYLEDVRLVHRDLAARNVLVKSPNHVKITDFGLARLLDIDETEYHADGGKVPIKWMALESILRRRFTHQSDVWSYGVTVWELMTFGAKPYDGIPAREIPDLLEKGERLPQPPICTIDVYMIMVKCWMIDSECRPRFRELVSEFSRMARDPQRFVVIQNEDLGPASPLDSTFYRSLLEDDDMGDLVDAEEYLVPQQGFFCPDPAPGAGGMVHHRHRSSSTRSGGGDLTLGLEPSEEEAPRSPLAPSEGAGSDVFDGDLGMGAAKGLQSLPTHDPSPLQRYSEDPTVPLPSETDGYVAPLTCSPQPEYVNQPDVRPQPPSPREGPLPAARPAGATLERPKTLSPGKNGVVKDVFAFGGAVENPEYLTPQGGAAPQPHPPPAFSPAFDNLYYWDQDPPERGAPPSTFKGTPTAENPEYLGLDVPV

[3] = SK-BR-3 cell growth inhibitors, pilot screen, 24 h, human (AID 572;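 active = viability at or below 10% of carrier control in both of two separate runs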;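 also: compound exposure lasted between 18 and 24 h rather than exactly 24 h; 100% = carrier-treated control wells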); conditions: SK-BR-3 viability, CellTiter-Glo luminescence, at 10 µM, stronger effect = lower value
[4] = HUVEC growth inhibition – cell-based, human, primary screen (AID 575;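 active = viability at or below 30% in both replicate assays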;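 also: 100% = median of untreated cell wells with 0.1% DMSO on each plate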); conditions: HUVEC proliferation, CellTiter-Glo luminescence, 72 h; at 10 µM; stronger effect = lower value
Summary of the method: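 Assay system: primary human umbilical vein endothelial cells / Buffer or medium: endothelial basal medium with 2% FBS plus growth supplements / Compound dosing: one dose, 10 µM final, 0.1% DMSO / Timing: 72 h treatment at 37 °C / Signal: CTG luminescence / Benchmarks: 32 DMSO-only cell-control wells (high), 32 MePR drug-control wells (low) per plate / Plate: collagen-coated 384-well format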

[5] = growth inhibitors of H69AR lung tumor, primary screen, human, duplicate replicates (AID 580); conditions: H69AR lung tumor cells viability, ATP luminescence, 72 h; at 10 µM; stronger effect = lower value;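 also: 100% = mean luminescence of untreated wells and 0% = no signal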
[6] = reversal of MRP1-mediated doxorubicin resistance, pilot screen, H69AR cells, doxorubicin co-treatment (AID 601;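 active = viability loss from added drug above about 55%, and viability with drug at most 40%, in both replicates, limit read from the data, passing the limit was not always enough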); conditions: CellTiter-Glo, 72 h, at 10 µM; for differential viability (reversal): stronger effect = higher value
[7] = 384-well plate pilot, post-Golgi transport modulator project, inhibition of yeast transport mutant growth (AID 636; in the data active = inhibition above about 31%); conditions: absorbance 615 nm, about 18 h, stronger effect = higher value
[8] = growth suppression of yeast trafficking mutant, preliminary HTS, modulators of trafficking downstream of Golgi apparatus project, 1536-format plate, OD 615 nm (AID 637; in the data active = inhibition above about 30%); conditions: yeast transport mutant growth, absorbance 615 nm, 18 h; stronger effect = higher value
[9] = H69AR cells + 2 uM doxorubicin, measured here: viability with 2 uM doxorubicin, stronger effect = lower value
[10] = H69AR cells, compound alone cytotoxicity

Structure (SMILES) | viability [1] | Her2 level [2] | viability [3] | viability [4] | viability [5] | differential viability (reversal) ([6]; H69AR cells + 2 uM doxorubicin) | viability [6, 9] | viability [6, 10] | inhibition [7] | inhibition [8]
Cc1ccc(O)c(NC(=O)COc2cc(C)ccc2C)c1 | 93.5% | 89.5% (inactive) | 93.5% (inactive) | 77.7% (inactive) | 89.4% (inactive) | 5.4% (inactive) | 84% | 89.4% | -1.97% (inactive) | -10.3% (inactive)
COc1ccc(C(=O)OCC(=O)NCc2ccco2)cc1OC | 110% | 89.5% (inactive) | 110% (inactive) | 102% (inactive) | 78.4% (inactive) | -3.74% (inactive) | 82.1% | 78.4% | -1.95% (inactive) | -6.23% (inactive)
COC(=O)c1cc(Br)c(=O)n(CCN2CCOCC2)c1 | 102% | 87% (inactive) | 102% (inactive) | 81.5% (inactive) | 96.2% (inactive) | 13.5% (inactive) | 82.8% | 96.2% | -4.27% (inactive) | -0.49% (inactive)
Cc1cccc(N2C(=O)CC(N3CCN(Cc4ccc(Cl)cc4)CC3)C2=O)c1 (stereo not given) | 104% | 100% (inactive) | 104% (inactive) | 94.7% (inactive) | 99.2% (inactive) | 12.2% (inactive) | 86.9% | 99.2% | -3.87% (inactive) | 0.82% (inactive)
CCOC(=O)N1CCN(S(=O)(=O)c2ccc(F)c(C(=O)Nc3cc(C)cc(C)c3)c2)CC1 | 76% | 112% (inactive) | 76% (inactive) | 78.6% (inactive) | 83.3% (inactive) | 1.41% (inactive) | 81.9% | 83.3% | -2.11% (inactive) | -11.8% (inactive)
Cc1cnnc2c1-c1nonc1CC2 | 94.5% | 102% (inactive) | 94.5% (inactive) | 87.4% (inactive) | 105% (inactive) | 15.2% (inactive) | 90.1% | 105% | -6.13% (inactive) | 2.74% (inactive)
CC1=CCC2C(=O)N(c3nc(C)cc(C)n3)C(=O)C2C1 (stereo not given) | 110% | 80% (inactive) | 110% (inactive) | 101% (inactive) | 91.1% (inactive) | -3.95% (inactive) | 95% | 91.1% | -6.71% (inactive) | 0.48% (inactive)
CCOC(=O)C1CCCN(Cc2nc(N)nc(Nc3ccc(C)cc3)n2)C1 (stereo not given) | 99.5% | 78% (inactive) | 99.5% (inactive) | 80% (inactive) | 87.4% (inactive) | -1.19% (inactive) | 88.6% | 87.4% | 0% (inactive) | 7.54% (inactive)
O=C(c1ccccc1)c1coc2ccc(O)c(CN3CCOCC3)c12 | 78.5% | 75.5% (inactive) | 78.5% (inactive) | 115% (inactive) | 88.5% (inactive) | -9.25% (inactive) | 97.8% | 88.5% | -3.42% (inactive) | 5.9% (inactive)
Cc1ccc(NC(=O)Cn2cccc2)cc1Cl | 94% | 85% (inactive) | 94% (inactive) | 98.5% (inactive) | 96.3% (inactive) | 17.9% (inactive) | 78.5% | 96.3% | -5.95% (inactive) | -3.67% (inactive)
CCOCCn1cnc2sc(C(=O)NCC(=O)OCC)c(C)c2c1=O | 95.5% | 90% (inactive) | 95.5% (inactive) | 86.6% (inactive) | 86.8% (inactive) | -1.89% (inactive) | 88.7% | 86.8% | -2.37% (inactive) | 2.9% (inactive)
Cc1cc(C)cc(NC(=O)CCNS(=O)(=O)c2ccc3c(c2)oc(=O)n3C)c1 | 118% | 112% (inactive) | 118% (inactive) | 95.8% (inactive) | 94.9% (inactive) | -2.07% (inactive) | 97% | 94.9% | -6.16% (inactive) | 1.75% (inactive)
COc1ccccc1N(CC(=O)NCc1ccccc1)S(C)(=O)=O | 103% | 92.5% (inactive) | 103% (inactive) | 106% (inactive) | 97% (inactive) | 3.07% (inactive) | 93.9% | 97% | -9.19% (inactive) | -7.33% (inactive)
Cn1c2ccc(F)cc2c2ncn(CCN3CCOCC3)c(=O)c21 | 88.5% | 82.5% (inactive) | 88.5% (inactive) | 98.6% (inactive) | 97.4% (inactive) | 6.95% (inactive) | 90.4% | 97.4% | -6% (inactive) | -3.02% (inactive)
O=C(O)c1cc2c([nH]c1=O)CCCC2 | 93.5% | 81.5% (inactive) | 93.5% (inactive) | 95% (inactive) | 88.8% (inactive) | 0.75% (inactive) | 88% | 88.8% | -2.24% (inactive) | -1.82% (inactive)
Cc1ccc(-c2nnn(CC(=O)N(Cc3cccs3)C(C(=O)NC(C)(C)C)c3ccc(C)o3)n2)o1 (stereo not given) | 86.5% | 96.5% (inactive) | 86.5% (inactive) | 93.4% (inactive) | 79% (inactive) | 3.37% (inactive) | 75.7% | 79% | -0.77% (inactive) | -5.67% (inactive)

Structure (SMILES) | viability [1] | Her2 level [2] | viability [3] | viability [4] | viability [5] | differential viability (reversal) ([6]; H69AR cells + 2 uM doxorubicin) | viability [6, 9] | viability [6, 10] | inhibition [7] | inhibition [8]
Oc1cc(NCc2cccnc2)ccc1-c1nc2ccccc2o1 | 86.5% | 94% (inactive) | 86.5% (inactive) | 97.2% (inactive) | 82.7% (inactive) | -7.37% (inactive) | 90.1% | 82.7% | 1.17% (inactive) | 10.8% (inactive)
CCOC(=O)N1CCN(c2nc(-c3ccc(Cl)cc3)cs2)CC1 | 79.5% | 125% (inactive) | 79.5% (inactive) | 98.3% (inactive) | 89.1% (inactive) | -9.49% (inactive) | 98.6% | 89.1% | -4.23% (inactive) | -7.83% (inactive)
CCCCCCOC(=O)C(C#N)c1nc2ccccc2nc1N1CCCCC1 (stereo not given) | 94% | 88% (inactive) | 94% (inactive) | 63.8% (inactive) | 89.1% (inactive) | -11.9% (inactive) | 101% | 89.1% | -2.47% (inactive) | -2.33% (inactive)
Cc1c(C(=O)O)oc2ccc(S(=O)(=O)NCCC3=CCCCC3)cc12 | 100% | 98.5% (inactive) | 100% (inactive) | 95.9% (inactive) | 101% (inactive) | 6.48% (inactive) | 94.3% | 101% | -3.16% (inactive) | -9.52% (inactive)
CCOC(=O)CC(=O)CSc1[nH]c(=O)cc(C)c1C#N | 87.5% | 106% (inactive) | 87.5% (inactive) | 99.3% (inactive) | 108% (inactive) | 4.69% (inactive) | 104% | 108% | -4.8% (inactive) | -0.16% (inactive)
CCOC(=O)c1ccc(N2C(=O)C3CC=CCC3C2=O)cc1 (stereo not given) | 112% | 116% (inactive) | 112% (inactive) | 92.8% (inactive) | 99.3% (inactive) | 7.42% (inactive) | 91.9% | 99.3% | -6.4% (inactive) | -10.2% (inactive)
CC(NC(=O)COc1ccccc1)C(=O)NC1=NCCS1 (stereo not given) | 89% | 124% (inactive) | 89% (inactive) | 88.8% (inactive) | 94.4% (inactive) | 3.6% (inactive) | 90.8% | 94.4% | -4.36% (inactive) | -11.8% (inactive)
CN1CC[n+]2cnc3ccccc3c21 | 100% | 92% (inactive) | 100% (inactive) | 108% (inactive) | 97.3% (inactive) | 8.2% (inactive) | 89.1% | 97.3% | -2.24% (inactive) | 6.23% (inactive)
CCOc1ccccc1C1NC(=O)NC(C)=C1C(=O)OC1CCCC1C (stereo not given) | 94.5% | 69% (inactive) | 94.5% (inactive) | 82.5% (inactive) | 78.1% (inactive) | 2.33% (inactive) | 75.8% | 78.1% | -1.73% (inactive) | 0.81% (inactive)
CCCN1C2CCCC1CC(NC(=O)Nc1cccc(C(C)=O)c1)C2 (stereo not given) | 105% | 77% (inactive) | 105% (inactive) | 94.8% (inactive) | 94.3% (inactive) | -2.24% (inactive) | 96.5% | 94.3% | -1.95% (inactive) | -0.95% (inactive)
NC(=O)CCS(=O)(=O)CCN1CCCCC1 | 93.5% | 86% (inactive) | 93.5% (inactive) | 102% (inactive) | 93.2% (inactive) | -0.51% (inactive) | 93.7% | 93.2% | -0.13% (inactive) | -2.95% (inactive)
COc1ccc(CCNC(=O)C2CCN(S(=O)(=O)c3cc(OC)ccc3OC)CC2)cc1 | 93% | 95% (inactive) | 93% (inactive) | 114% (inactive) | 103% (inactive) | 5.9% (inactive) | 96.8% | 103% | -7.97% (inactive) | 4.59% (inactive)
Cc1ccccc1CS(=O)(=O)CCC(=O)N1CCN(c2ccc(N3CCOCC3)nn2)CC1 | 91.5% | 81% (inactive) | 91.5% (inactive) | 97.1% (inactive) | 103% (inactive) | 10.7% (inactive) | 92.7% | 103% | -2.24% (inactive) | -0.73% (inactive)
Cc1noc(C)c1C(=O)OCC(=O)Nc1ccccc1C(=O)NC(C)c1ccccc1 (stereo not given) | 90.5% | 86% (inactive) | 90.5% (inactive) | 70.5% (inactive) | 87.2% (inactive) | -6.91% (inactive) | 94.1% | 87.2% | -4.93% (inactive) | 6.72% (inactive)
COc1ccc2cc(CN(CCO)C(=O)c3ccccc3F)c(=O)[nH]c2c1 | 106% | 126% (inactive) | 106% (inactive) | 96.9% (inactive) | 95.3% (inactive) | 8.58% (inactive) | 86.7% | 95.3% | 2.86% (inactive) | -8.33% (inactive)
CCCC(c1nnnn1Cc1ccc(OC)cc1)N1CCN(c2ccccc2OC)CC1 (stereo not given) | 103% | 112% (inactive) | 103% (inactive) | 92.4% (inactive) | 90% (inactive) | -5.73% (inactive) | 95.7% | 90% | -2.47% (inactive) | -2.3% (inactive)
